“And” between values parts separate entries of the source, which are not always exact repeats. Equal values may be shown once. “Also recorded” adds a separate entry of the source. Read-outs that look alike come from different tables or passages of the source.
Tests used:
[1] = healthy participants, cited from earlier work
human plasma proteins = test: Plasma protein binding by ultrafiltration, 3 h postdose samples; format: in vitro ADME
MET = MET inhibitor; cited from earlier work
[2] = Safety assessments and adverse events after single-dose capmatinib; format: in vivo, human; settings: for AEs, any primary system organ class: regardless of study drug relationship
Method in brief: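 Single oral 200 mg dose; participants confined from day −1 to day 4. Haematology, chemistry, coagulation and urinalysis at screening, baseline, days 1–2 and end of treatment; vital signs on days 1–3. Triplicate 12-lead ECGs. AEs/SAEs recorded with severity and relatedness, graded per CTCAE v4.03. Phone follow-up at 30 days post-dose.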

plasma protein = settings: cited from earlier work
[3] = format: in vivo, human
Method in brief: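 Adults aged 18–75 with hepatic impairment (Child–Pugh A/B/C, also reclassified by NCI Organ Dysfunction Working Group criteria) or normal function, matched on age, weight and sex. Overnight fast (≥10 h), single oral 200 mg (2 × 100 mg tablets), fasting ≥4 h post-dose. Plasma sampled predose to 72 h; parent and metabolite measured by validated LC-MS/MS (LLOQ ~1.00 ng/mL). Noncompartmental analysis; GM ratios vs normal with 90% CIs.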

[4] = repeated administration of 400-mg BID tablets; cited from earlier work
[5] = single oral dose 200 mg, mild, Child–Pugh A (n = 6)
[6] = single oral dose 200 mg, moderate, Child–Pugh B (n = 8)
[7] = single oral dose 200 mg, normal (n = 9)
[8] = single oral dose 200 mg, severe, Child–Pugh C (n = 6)

SMILES: CNC(=O)c1ccc(-c2cnc3ncc(Cc4ccc5ncccc5c4)n3n2)cc1F [capmatinib]
- tolerability ([1]; single dose of 600 mg, tablet formulation): tolerated
- PK dose linearity ([1]; tablets, single dose of 200–600 mg): linear
- bound to human plasma proteins (human plasma proteins; 3 hours postdose samples, across all participants): 96.7%
- GM unbound fraction higher vs. normal group (human plasma proteins; severe group): ~ 44.8%
- IC50 (MET): 0.6 nM
- AEs, any primary system organ class, maximum Grade 1 ([2]; all participants (N = 31)): 5 (16.1) n (%)
- AEs, any primary system organ class, maximum Grade 2 ([2]; all participants (N = 31)): 1 (3.2) n (%)
- Diarrhoea ([2]; all participants (N = 31)): 1 (3.2) n (%)
- Dizziness ([2]; all participants (N = 31)): 1 (3.2) n (%)
- Ear and labyrinth disorders ([2]; all participants (N = 31)): 1 (3.2) n (%)
- Flatulence ([2]; all participants (N = 31)): 1 (3.2) n (%)
- Gastrointestinal disorders ([2]; all participants (N = 31)): 3 (9.7) n (%)
- General disorders and administration site conditions ([2]; all participants (N = 31)): 1 (3.2) n (%)
- Headache ([2]; all participants (N = 31)): 2 (6.5) n (%)
- Hypoglycaemia ([2]; all participants (N = 31)): 1 (3.2) n (%)
- Medical device site dermatitis ([2]; all participants (N = 31)): 1 (3.2) n (%)
- Metabolism and nutrition disorders ([2]; all participants (N = 31)): 1 (3.2) n (%)
- Nausea ([2]; all participants (N = 31)): 2 (6.5) n (%)
- Nervous system disorders ([2]; all participants (N = 31)): 2 (6.5) n (%)
- Vertigo ([2]; all participants (N = 31)): 1 (3.2) n (%)
- participants with AEs suspected to be capmatinib related ([2]; all participants (N = 31)): 9.7%
- severity of AEs suspected to be capmatinib related ([2]; all participants (N = 31)): grade 1
- deaths and SAEs ([2]; during study treatment and 30-day follow-up): No deaths and SAEs
- AEs, any primary system organ class, maximum Grade 1 ([2]; mild (n = 7)): 2 (28.6) n (%)
- AEs, any primary system organ class, maximum Grade 2 ([2]; mild (n = 7)): 1 (14.3) n (%)
- Diarrhoea ([2]; mild (n = 7)): 0 n (%)
- Dizziness ([2]; mild (n = 7)): 0 n (%)
- Ear and labyrinth disorders ([2]; mild (n = 7)): 1 (14.3) n (%)
- Flatulence ([2]; mild (n = 7)): 0 n (%)
- Gastrointestinal disorders ([2]; mild (n = 7)): 0 n (%)
- General disorders and administration site conditions ([2]; mild (n = 7)): 1 (14.3) n (%)
- Headache ([2]; mild (n = 7)): 1 (14.3) n (%)
- Hypoglycaemia ([2]; mild (n = 7)): 1 (14.3) n (%)
- Medical device site dermatitis ([2]; mild (n = 7)): 1 (14.3) n (%)
- Metabolism and nutrition disorders ([2]; mild (n = 7)): 1 (14.3) n (%)
- Nausea ([2]; mild (n = 7)): 0 n (%)
- Nervous system disorders ([2]; mild (n = 7)): 1 (14.3) n (%)
- Vertigo ([2]; mild (n = 7)): 1 (14.3) n (%)
- AEs, any primary system organ class, maximum Grade 1 ([2]; moderate (n = 8)): 2 (25.0) n (%)
- AEs, any primary system organ class, maximum Grade 2 ([2]; moderate (n = 8)): 0 n (%)
- Diarrhoea ([2]; moderate (n = 8)): 0 n (%)
- Dizziness ([2]; moderate (n = 8)): 1 (12.5) n (%)
- Ear and labyrinth disorders ([2]; moderate (n = 8)): 0 n (%)
- Flatulence ([2]; moderate (n = 8)): 0 n (%)
- Gastrointestinal disorders ([2]; moderate (n = 8)): 2 (25.0) n (%)
- General disorders and administration site conditions ([2]; moderate (n = 8)): 0 n (%)
- Headache ([2]; moderate (n = 8)): 1 (12.5) n (%)
- Hypoglycaemia ([2]; moderate (n = 8)): 0 n (%)
- Medical device site dermatitis ([2]; moderate (n = 8)): 0 n (%)
- Metabolism and nutrition disorders ([2]; moderate (n = 8)): 0 n (%)
- Nausea ([2]; moderate (n = 8)): 2 (25.0) n (%)
- Nervous system disorders ([2]; moderate (n = 8)): 1 (12.5) n (%)
- Vertigo ([2]; moderate (n = 8)): 0 n (%)
- AEs, any primary system organ class, maximum Grade 1 ([2]; normal (n = 10)): 0 n (%)
- AEs, any primary system organ class, maximum Grade 2 ([2]; normal (n = 10)): 0 n (%)
- Diarrhoea ([2]; normal (n = 10)): 0 n (%)
- Dizziness ([2]; normal (n = 10)): 0 n (%)
- Ear and labyrinth disorders ([2]; normal (n = 10)): 0 n (%)
- Flatulence ([2]; normal (n = 10)): 0 n (%)
- Gastrointestinal disorders ([2]; normal (n = 10)): 0 n (%)
- General disorders and administration site conditions ([2]; normal (n = 10)): 0 n (%)
- Headache ([2]; normal (n = 10)): 0 n (%)
- Hypoglycaemia ([2]; normal (n = 10)): 0 n (%)
- Medical device site dermatitis ([2]; normal (n = 10)): 0 n (%)
- Metabolism and nutrition disorders ([2]; normal (n = 10)): 0 n (%)
- Nausea ([2]; normal (n = 10)): 0 n (%)
- Nervous system disorders ([2]; normal (n = 10)): 0 n (%)
- Vertigo ([2]; normal (n = 10)): 0 n (%)
- AEs, any primary system organ class ([2]; all participants (N = 31)): 6 n (%) and 6 (19.4) n (%)
- AEs, any primary system organ class ([2]; mild (n = 7)): 3 (42.9) n (%)
- AEs, any primary system organ class ([2]; moderate (n = 8)): 2 (25.0) n (%)
- AEs, any primary system organ class ([2]; normal (n = 10)): 0 n (%)
- AEs, any primary system organ class ([2]; severe (n = 6)): 1 (16.7) n (%)
- AEs, any primary system organ class, maximum Grade 1 ([2]; severe (n = 6)): 1 (16.7) n (%)
- AEs, any primary system organ class, maximum Grade 2 ([2]; severe (n = 6)): 0 n (%)
- Diarrhoea ([2]; severe (n = 6)): 1 (16.7) n (%)
- Dizziness ([2]; severe (n = 6)): 0 n (%)
- Ear and labyrinth disorders ([2]; severe (n = 6)): 0 n (%)
- Flatulence ([2]; severe (n = 6)): 1 (16.7) n (%)
- Gastrointestinal disorders ([2]; severe (n = 6)): 1 (16.7) n (%)
- General disorders and administration site conditions ([2]; severe (n = 6)): 0 n (%)
- Headache ([2]; severe (n = 6)): 0 n (%)
- Hypoglycaemia ([2]; severe (n = 6)): 0 n (%)
- Medical device site dermatitis ([2]; severe (n = 6)): 0 n (%)
- Metabolism and nutrition disorders ([2]; severe (n = 6)): 0 n (%)
- Nausea ([2]; severe (n = 6)): 0 n (%)
- Nervous system disorders ([2]; severe (n = 6)): 0 n (%)
- Vertigo ([2]; severe (n = 6)): 0 n (%)
- tolerability ([2]; single dose, mild, moderate, severe hepatic impairment and normal hepatic function): well tolerated
- changes in chemistry parameters, QTcF or other ECG parameters ([2]; single oral dose 200 mg): No clinically relevant changes
- changes in haematological parameters ([2]; single oral dose 200 mg): Minimal changes
- bound to plasma protein (plasma protein): 96%
- increase in GM AUCinf, AUClast and Cmax vs. normal group ([3]; NCI classification, both mild and moderate groups): 26–46%
- increase in GM AUCinf vs. normal group ([3]; NCI classification, mild group): 26%
- increase in GM AUClast vs. normal group ([3]; NCI classification, mild group): 27%
- increase in GM Cmax vs. normal group ([3]; NCI classification, mild group): 35%
- increase in GM Cmax vs. normal group ([3]; NCI classification, moderate group): 46%
- AUC(0-inf) ([3]; human, plasma, po, 200 mg, AUCinf, GM, single oral dose 200 mg, normal (n = 9)): 6240 ng·h/mL
- AUC(0-t) ([3]; human, plasma, po, 200 mg, AUClast, GM, single oral dose 200 mg, normal (n = 9)): 6190 ng·h/mL
- Cmax ([3]; human, plasma, po, 200 mg, Cmax, GM, single oral dose 200 mg, normal (n = 9)): 1740 ng/mL
- Vd/F ([3]; human, plasma, po, 200 mg, Vz/F, GM, single oral dose 200 mg, normal (n = 9)): 483 L
- half-life ([3]; human, plasma, po, 200 mg, t½, GM, single oral dose 200 mg, normal (n = 9)): 624 min
- GM exposures vs. normal group, interim PK analysis ([3]; mild and moderate groups, end of stage 1): < 3 fold
- GM Vz/F lower vs. normal group ([3]; mild group): 32.9%
- GM t½ shorter vs. normal group ([3]; mild group): 48.4%
- decrease in GM AUCinf vs. normal group ([3]; mild group): 23.3%
- decrease in GM Cmax vs. normal group ([3]; mild group): 27.6%
- increase in GM CL/F vs. normal group ([3]; mild group): 30.6%
- decrease in GM AUCinf,u vs. normal group ([3]; mild group, unbound): 19.3%
- decrease in GM AUClast,u vs. normal group ([3]; mild group, unbound): 19.6%
- decrease in GM Cmax,u vs. normal group ([3]; mild group, unbound): 23.9%
- GM Vz/F lower vs. normal group ([3]; moderate group): 39.5%
- GM t½ shorter vs. normal group ([3]; moderate group): 44.5%
- decrease in GM AUCinf vs. normal group ([3]; moderate group): 8.6%
- decrease in GM Cmax vs. normal group ([3]; moderate group): 17.2%
- increase in GM CL/F vs. normal group ([3]; moderate group): 9.7%
- GM Cmax,u, AUClast,u and AUCinf,u vs. normal group ([3]; moderate group, unbound): similar
- GM Vz/F lower vs. normal group ([3]; severe group): 53.0%
- GM t½ shorter vs. normal group ([3]; severe group): 41.5%
- change in GM Cmax vs. normal group ([3]; severe group): remained unchanged; also recorded: remained similar
- decrease in GM CL/F vs. normal group ([3]; severe group): 19.1%
- increase in GM AUCinf vs. normal group ([3]; severe group): 24%
- increase in GM AUCinf,u vs. normal group ([3]; severe group, unbound): 78%
- increase in GM AUClast,u vs. normal group ([3]; severe group, unbound): 78%
- increase in GM Cmax,u vs. normal group ([3]; severe group, unbound): 46%
- CL/F, GM [3, 5]: 41.8 L/h
- CL/F, mean (SD) [3, 5]: 42.6 (9.23) L/h
- CL/F, GM [3, 6]: 35.1 L/h
- CL/F, mean (SD) [3, 6]: 36.6 (11.4) L/h
- CL/F, GM [3, 7]: 32.0 L/h
- CL/F, mean (SD) [3, 7]: 36.1 (19.1) L/h
- CL/F, GM [3, 8]: 25.9 L/h
- CL/F, mean (SD) [3, 8]: 28.2 (11.7) L/h
- steady state GM accumulation ratio [4]: 1.4
